Holding throughout (assay): HIF-1a and HIF-2a reporter inhibitors, SAR follow-up, cell-based, luminescence, MIAPaCa-2, 786-0, panel (AID 652011)
The subject of one experiment is HIF1a. As to conditions: MIAPaCa-2/PANC HIF reporter, luciferase luminescence, desferoxamine, overnight. In short, it runs like this:
(§1)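 Probe or stimulus: desferoxamine stimulus / Schedule: overnight compound incubation at 37 °C, 10 min reagent / Dosing: compounds from 10 mM and 0.3125 mM stocks, 1% DMSO final / Signal: luciferase luminescence with One-Glo reagent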

Another experiment relates to HIF2a PANC. To be noted: MIAPaCa-2/PANC HIF reporter, luciferase luminescence, desferoxamine, overnight. In short, it runs like this: as §1
Experiment [1] has as its target Endothelial PAS domain-containing protein 1 (Homo sapiens) (UniProt Q99814). To be noted: MIAPaCa-2/PANC HIF reporter, luciferase luminescence, desferoxamine, overnight; HIF2a PANC cells; mean of runs. In short, it runs like this: as §1
The mark [2] stands for this setting: run 1, individual run IC50, panel line.
Setting [3] is: run 2, individual run IC50, panel line.

Active and inactive are the calls of the source.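 Rule for the calls: active = IC50 of 10 µM or lower on HIF-2a in both cell lines, but not on HIF-1a; inactive = the rest, including compounds also potent on HIF-1a.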

Sequence of Endothelial PAS domain-containing protein 1 (Homo sapiens) (Q99814 whole entry, looked up, the tested form may be a part): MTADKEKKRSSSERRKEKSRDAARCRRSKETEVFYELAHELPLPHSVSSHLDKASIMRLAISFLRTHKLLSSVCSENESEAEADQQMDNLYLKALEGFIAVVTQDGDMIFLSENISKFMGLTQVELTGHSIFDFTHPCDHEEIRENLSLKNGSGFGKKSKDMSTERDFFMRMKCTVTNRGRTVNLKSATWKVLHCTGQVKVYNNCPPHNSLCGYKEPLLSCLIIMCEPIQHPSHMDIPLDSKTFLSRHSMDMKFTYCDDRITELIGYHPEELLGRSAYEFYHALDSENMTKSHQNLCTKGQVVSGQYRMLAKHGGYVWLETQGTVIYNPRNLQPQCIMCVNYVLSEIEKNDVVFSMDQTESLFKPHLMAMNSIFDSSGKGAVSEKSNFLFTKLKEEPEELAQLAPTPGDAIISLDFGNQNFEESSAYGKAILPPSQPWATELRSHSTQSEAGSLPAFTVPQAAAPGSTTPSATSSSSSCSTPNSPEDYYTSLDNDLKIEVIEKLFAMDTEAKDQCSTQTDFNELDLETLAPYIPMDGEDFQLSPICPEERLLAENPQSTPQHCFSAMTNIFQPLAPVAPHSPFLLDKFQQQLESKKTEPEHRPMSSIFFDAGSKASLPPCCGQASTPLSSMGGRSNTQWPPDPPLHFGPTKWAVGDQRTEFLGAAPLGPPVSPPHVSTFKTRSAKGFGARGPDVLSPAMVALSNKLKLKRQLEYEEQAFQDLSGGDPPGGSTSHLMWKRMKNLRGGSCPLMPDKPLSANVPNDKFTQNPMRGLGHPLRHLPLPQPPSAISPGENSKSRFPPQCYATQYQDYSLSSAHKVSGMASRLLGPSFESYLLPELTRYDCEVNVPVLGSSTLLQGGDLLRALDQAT

As for `CC(C)(C)c1ccc(-c2noc(CCC(=O)NCc3ccco3)n2)cc1`, the half-inhibitory concentration (IC50) – broadly, the concentration that inhibits the measured activity by half – in the experiment on HIF1a (setting [2]) was > 99 µM; in the experiment with HIF1a (setting [3]), > 99 µM; in the experiment with HIF2a PANC (setting [2]), < 0.19 µM.
In the case of `CCNC(=O)CCc1nc(-c2cccc(OC)c2)no1`, the IC50 in experiment [1] was > 99 µM (inactive); with HIF1a (setting [2]), > 99 µM; with HIF1a (setting [3]) it was > 99 µM; with HIF2a PANC (setting [2]), > 99 µM; in the experiment on HIF2a PANC (setting [3]) it was > 99 µM.
As for `CC(C)(C)c1ccc(-c2noc(CCC(=O)N3CCOCC3)n2)cc1`, the IC50 is > 99 µM (inactive) in experiment [1]; > 99 µM with HIF1a (setting [2]); > 99 µM with HIF1a (setting [3]); > 99 µM in the experiment with HIF2a PANC (setting [2]); > 99 µM with HIF2a PANC (setting [3]).
For the compound `CNC(=O)CCc1nc(-c2ccc(OC)cc2)no1`, the IC50 in experiment [1] is > 99 µM (inactive); with HIF1a (setting [2]), > 99 µM; in the experiment on HIF1a (setting [3]), > 99 µM; in the experiment on HIF2a PANC (setting [2]), > 99 µM; in the experiment with HIF2a PANC (setting [3]), > 99 µM.
As to `CCC(C)NC(=O)CCc1nc(-c2ccc(C(C)C)cc2)no1` (stereo not drawn), the IC50 was > 99 µM (inactive) in experiment [1]; > 99 µM with HIF1a (setting [2]); > 99 µM with HIF1a (setting [3]); > 99 µM in the experiment on HIF2a PANC (setting [2]); > 99 µM in the experiment with HIF2a PANC (setting [3]).
For `CCNC(=O)CCc1nc(-c2cccc(C)c2)no1`, the IC50 in experiment [1] was > 99 µM (inactive); in the experiment on HIF1a (setting [2]) it was > 99 µM; in the experiment on HIF1a (setting [3]) it was > 99 µM; in the experiment on HIF2a PANC (setting [2]), > 99 µM; with HIF2a PANC (setting [3]) it was > 99 µM.
Turning to `CN(C)C(=O)CCc1nc(-c2ccc(C(C)(C)C)cc2)no1`, the IC50 is > 99 µM (inactive) in experiment [1]; > 99 µM in the experiment with HIF1a (setting [2]); > 99 µM with HIF1a (setting [3]); > 99 µM with HIF2a PANC (setting [2]); > 99 µM in the experiment on HIF2a PANC (setting [3]).
With `CCc1ccc(-c2noc(CCC(=O)NC(C)CC)n2)cc1` (stereo not drawn), the IC50 is > 99 µM (inactive) in experiment [1]; > 99 µM with HIF1a (setting [2]); > 99 µM in the experiment with HIF1a (setting [3]); > 99 µM in the experiment with HIF2a PANC (setting [2]); > 99 µM with HIF2a PANC (setting [3]).
For `CCNC(=O)CCc1nc(-c2ccccc2)no1`, the IC50 in experiment [1] is > 99 µM (inactive); in the experiment on HIF1a (setting [2]), > 99 µM; in the experiment with HIF1a (setting [3]), > 99 µM; in the experiment with HIF2a PANC (setting [2]), > 99 µM; with HIF2a PANC (setting [3]), > 99 µM.
`CCNC(=O)CCc1nc(-c2ccc(CC)cc2)no1`: the IC50 in experiment [1] is > 99 µM (inactive); in the experiment on HIF1a (setting [2]), > 99 µM; in the experiment on HIF1a (setting [3]), > 99 µM; in the experiment on HIF2a PANC (setting [2]), > 99 µM; in the experiment on HIF2a PANC (setting [3]), > 99 µM.
For the compound `CNC(=O)CCc1nc(-c2ccccc2)no1`, the IC50 in experiment [1] was > 99 µM (inactive); with HIF1a (setting [2]) it was > 99 µM; in the experiment on HIF1a (setting [3]), > 99 µM; with HIF2a PANC (setting [2]), > 99 µM; in the experiment on HIF2a PANC (setting [3]), > 99 µM.
Take `CCNC(=O)CCc1nc(-c2ccccc2C)no1`: the IC50 in experiment [1] is > 99 µM (inactive); in the experiment with HIF1a (setting [2]), > 99 µM; in the experiment on HIF1a (setting [3]), > 99 µM; with HIF2a PANC (setting [2]), > 99 µM; with HIF2a PANC (setting [3]), > 99 µM.
As to `CC(C)(C)NC(=O)CCc1nc(-c2ccccc2)no1`, the IC50 in experiment [1] is > 99 µM (inactive); in the experiment on HIF1a (setting [2]), > 99 µM; with HIF1a (setting [3]), > 99 µM; in the experiment with HIF2a PANC (setting [2]), > 99 µM; in the experiment on HIF2a PANC (setting [3]), > 99 µM.
For the compound `CCNC(=O)CCc1nc(-c2ccccc2Cl)no1`, the IC50 in experiment [1] is > 99 µM (inactive); in the experiment with HIF1a (setting [2]), > 99 µM; in the experiment with HIF1a (setting [3]) it was > 99 µM; in the experiment with HIF2a PANC (setting [2]), > 99 µM; with HIF2a PANC (setting [3]) it was > 99 µM.
For the compound `CC(C)(C)c1ccc(-c2noc(CCC(=O)NCC3CCCO3)n2)cc1` (stereo not drawn), the IC50 in experiment [1] is < 0.19 µM; with HIF1a (setting [2]) it was > 99 µM; in the experiment on HIF1a (setting [3]), > 99 µM; with HIF2a PANC (setting [2]) it was < 0.19 µM; in the experiment on HIF2a PANC (setting [3]), < 0.19 µM.
With `CCOc1ccc(-c2noc(CCC(=O)NC)n2)cc1`, the IC50 in experiment [1] was 1.2 µM; with HIF1a (setting [2]), > 99 µM; with HIF1a (setting [3]), > 99 µM; with HIF2a PANC (setting [2]) it was 1.72 µM; in the experiment on HIF2a PANC (setting [3]), 0.673 µM.
Take `CCCCc1ccc(-c2noc(CCC(=O)NCC)n2)cc1`: the half-maximal inhibitory concentration (IC50) in experiment [1] was < 0.19 µM; in the experiment with HIF1a (setting [2]), > 99 µM; in the experiment with HIF1a (setting [3]) it was > 99 µM; with HIF2a PANC (setting [2]) it was < 0.19 µM; in the experiment on HIF2a PANC (setting [3]) it was < 0.19 µM.
As for `CCC(C)NC(=O)CCc1nc(-c2ccccc2)no1` (stereo not drawn), the IC50 in experiment [1] was > 99 µM (inactive); in the experiment on HIF1a (setting [2]), > 99 µM; with HIF1a (setting [3]), > 99 µM; in the experiment on HIF2a PANC (setting [2]), > 99 µM; with HIF2a PANC (setting [3]) it was > 99 µM.
Consider `CCN(CC)C(=O)CCc1nc(-c2ccc(C(C)(C)C)cc2)no1`, for which the IC50 in experiment [1] was > 99 µM (inactive); with HIF1a (setting [2]), > 99 µM; with HIF1a (setting [3]) it was > 99 µM; in the experiment with HIF2a PANC (setting [2]), > 99 µM; in the experiment with HIF2a PANC (setting [3]) it was > 99 µM.
As to `CCNC(=O)CCc1nc(-c2cccc(F)c2)no1`, the IC50 was > 99 µM (inactive) in experiment [1]; > 99 µM in the experiment on HIF1a (setting [2]); > 99 µM with HIF1a (setting [3]); > 99 µM in the experiment on HIF2a PANC (setting [2]); > 99 µM in the experiment on HIF2a PANC (setting [3]).
